Measured values reported in ChEMBL document CHEMBL1149661, “Synthesis, biological evaluation, and molecular modeling of 3,5-substituted-N1-phenyl-N4,N4-di-n-butylsulfanilamides as antikinetoplastid antimicrotubule agents” (Bioorg Med Chem, 2007).

Key:
Leishmania donovani = assay: Growth inhibition against Leishmania donovani; format: functional, organism-based
[1] = tested on: Trypanosoma brucei brucei; assay: Growth inhibition against Trypanosoma brucei brucei; format: functional, organism-based
Tubulin = Tubulin (Sus scrofa, UniProt P02554+P02550); assay: Inhibition of porcine tubulin assembly; format: protein assay
How it was run: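 Purified porcine brain tubulin at a final 2 mg/mL (raised from 1.5 mg/mL to make control assembly more reproducible). Polymerization read as the absorbance change at 351 nm after 20 min at 30 °C relative to controls. IC50 is the mean ± SD of at least three independent experiments.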

[2] = Toxicity against monkey Vero cells; format: cell-based; settings: Chlorocebus sabaeus (monkey)
[3] = Inhibition of Leishmania tarentolae tubulin assembly
How it was run: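 Purified Leishmania tarentolae tubulin, 1.5 mg/mL, polymerized with or without compound. Assembly read as the absorbance change at 351 nm after 20 min at 30 °C, compared with untreated controls. Assembly kinetics were also followed over time. IC50 is the mean ± SD of at least three independent experiments.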

Tubulin (Sus scrofa) = Tubulin (Sus scrofa) (UniProt P02554+P02550); assay: Inhibition of porcine tubulin assembly at 100 uM; format: protein assay
Tubulin (Sus scrofa), sequence (P02550 whole entry, looked up): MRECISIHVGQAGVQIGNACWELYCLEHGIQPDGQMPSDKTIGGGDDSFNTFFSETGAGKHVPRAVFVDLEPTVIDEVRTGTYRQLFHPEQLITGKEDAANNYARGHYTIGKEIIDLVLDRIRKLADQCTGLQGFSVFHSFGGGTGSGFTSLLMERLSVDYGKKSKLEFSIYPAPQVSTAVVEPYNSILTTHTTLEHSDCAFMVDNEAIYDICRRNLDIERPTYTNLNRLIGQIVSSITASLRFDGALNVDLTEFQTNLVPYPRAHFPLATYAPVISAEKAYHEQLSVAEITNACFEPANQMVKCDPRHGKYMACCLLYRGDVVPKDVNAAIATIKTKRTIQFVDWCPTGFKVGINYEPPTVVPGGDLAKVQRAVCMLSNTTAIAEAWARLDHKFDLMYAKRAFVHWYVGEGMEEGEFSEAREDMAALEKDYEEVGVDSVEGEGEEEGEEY
Tubulin (Sus scrofa), sequence (P02554 whole entry, looked up): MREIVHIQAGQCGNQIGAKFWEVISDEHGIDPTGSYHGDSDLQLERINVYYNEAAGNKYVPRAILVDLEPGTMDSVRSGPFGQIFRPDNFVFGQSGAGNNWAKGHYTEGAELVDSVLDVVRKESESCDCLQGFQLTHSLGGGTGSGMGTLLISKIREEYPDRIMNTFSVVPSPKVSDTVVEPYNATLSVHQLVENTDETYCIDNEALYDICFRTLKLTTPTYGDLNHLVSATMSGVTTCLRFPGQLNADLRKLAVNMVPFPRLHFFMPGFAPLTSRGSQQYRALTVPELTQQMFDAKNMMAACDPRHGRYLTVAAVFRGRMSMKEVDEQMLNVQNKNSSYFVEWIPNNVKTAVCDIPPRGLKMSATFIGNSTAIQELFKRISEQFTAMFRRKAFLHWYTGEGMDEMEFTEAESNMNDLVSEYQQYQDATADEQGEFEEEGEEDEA
How it was run: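 Porcine brain tubulin at a final 2 mg/mL, assembled with compound at a single 100 μM. Inhibition taken from the absorbance change at 351 nm after 20 min at 30 °C, relative to controls without compound.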

SMILES | IC50 (Leishmania donovani) [µM] | IC50 [1] [µM] | IC50 (Tubulin) [µM] | IC50 [2] [µM] | IC50 [3] [µM] | inhibition (Tubulin (Sus scrofa)) [%]
CCCCN(CCCC)c1c(C#N)cc(S(=O)(=O)Nc2ccccc2)cc1C#N | 4.4 | 0.26 | > 50 | 16 | 6.6 | –
Cc1ccc(C(=O)Nc2ccc(S(=O)(=O)O)c3cc(S(=O)(=O)O)cc(S(=O)(=O)O)c23)cc1NC(=O)c1cccc(NC(=O)Nc2cccc(C(=O)Nc3cc(C(=O)Nc4ccc(S(=O)(=O)O)c5cc(S(=O)(=O)O)cc(S(=O)(=O)O)c45)ccc3C)c2)c1 [SURAMIN] | – | 0.077 | – | – | – | –
COc1cc([C@@H]2c3cc4c(cc3[C@H](O)[C@H]3COC(=O)[C@H]23)OCO4)cc(OC)c1OC [PODOFILOX] | – | – | – | 0.016 | – | –
CCCCN(CCCC)c1c(C(N)=O)cc(S(=O)(=O)Nc2ccccc2)cc1C(N)=O | > 50 | > 50 | – | – | > 100 | –
CCCCN(CCCC)c1c(C(=O)O)cc(S(=O)(=O)Nc2ccccc2)cc1C(=O)O | > 50 | > 50 | – | – | > 100 | –
CCCCN(CCCC)c1c(C(=O)OC)cc(S(=O)(=O)Nc2ccccc2)cc1C(=O)OC | > 50 | > 50 | – | – | > 100 | –
CCCCN(CCCC)c1c(Cl)cc(S(=O)(=O)Nc2ccccc2)cc1Cl | 11 | 1.6 | > 50 | 19 | 9.1 | –
N=C(N)c1ccc(OCCCCCOc2ccc(C(=N)N)cc2)cc1 [PENTAMIDINE] | 2.3 | – | – | – | – | –
CCCCN(CCCC)c1c([N+](=O)[O-])cc(S(=O)(=O)Nc2ccccc2)cc1[N+](=O)[O-] | 2.3 | 0.18 | > 40 | 9.7 | 7.4 | –
CCCCN(CCCC)c1c(C(C)=O)cc(S(=O)(=O)Nc2ccccc2)cc1C(C)=O | 30 | 1.6 | > 100 | 26 | > 100 | –
CCCCN(CCCC)c1c(N)cc(S(=O)(=O)Nc2ccccc2)cc1N | 12 | 4 | > 50 | 27 | > 100 | 50
